Test results as given in ChEMBL document CHEMBL4334465, “SAR Studies on Aromatic Acylhydrazone-Based Inhibitors of Fungal Sphingolipid Synthesis as Next-Generation Antifungal Agents” (J Med Chem, 2019).
Converted amounts (≈) assume the structure as drawn. The source made the active and inactive calls. The rule behind the calls is not given here.

Legend:
Candida albicans [1] = experiment: Antifungal activity against Candida albicans assessed as FICI in presence of fluconazole; type: functional
Summary of the method: (§1)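 Checkerboard combination scored by fractional inhibitory concentration index. Acylhydrazone serially diluted 16 to 0.015 μg/mL (11 dilutions). Partner drug in seven dilutions: fluconazole 12 to 0.19 μg/mL, amphotericin B 5 to 0.078 μg/mL, caspofungin, itraconazole or voriconazole 8 to 0.007 μg/mL.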

[Candida] auris [2] = Antifungal activity against Candida auris assessed as FICI in presence of itraconazole; type: functional, Candidozyma auris; summary of the method: as §1
Pichia kudriavzevii [3] = experiment: Antifungal activity against fluconazole-resistant Candida krusei assessed as FICI in presence of voriconazole; type: functional
Summary of the method: (§2)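 Checkerboard in 96-well plate. Test compound diluted 16 to 0.015 μg/mL (11 dilutions) against the partner drug in seven dilutions: fluconazole 12 to 0.19 μg/mL, caspofungin, itraconazole or voriconazole 8 to 0.007 μg/mL. Fractional inhibitory concentration index (FICI) calculated from the combinations.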

Pichia kudriavzevii [4] = experiment: Antifungal activity against Candida krusei 6258 assessed as FICI in presence of caspofungin; type: functional; summary of the method: as §1
Aspergillus fumigatus [5] = experiment: Antifungal activity against Aspergillus fumigatus measured after 24 to 72 hrs; type: functional
Summary of the method: (§3)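 Modified CLSI broth microdilution with inoculum per M27A3. Compounds were serially diluted 32 to 0.03 μg/mL. Media: C. neoformans in HEPES-buffered YNB without amino acids (pH 7.0, 2% glucose); Candida strains in YNB without ammonium sulfate or amino acids plus 1% asparagine (pH 7.0, 2% glucose); A. fumigatus in RPMI (pH 7.0, 2% glucose).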

Candida parapsilosis [6] = experiment: Antifungal activity against Candida parapsilosis assessed as FICI in presence of voriconazole; type: functional; summary of the method: as §1
[Candida] auris [7] = Antifungal activity against Candida auris assessed as FICI in presence of caspofungin; type: functional, Candidozyma auris; summary of the method: as §1
Cryptococcus neoformans [8] = experiment: Fungicidal activity against Cryptococcus neoformans H99 measured up to 96 hrs by time-kill assay; type: functional, organism-based; conditions: var grubii H99
Summary of the method: (§4)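 Overnight C. neoformans washed in PBS and resuspended in HEPES-buffered YNB, pH 7.4. 2 × 10⁴ cells exposed to a range of drug concentrations in 10 mL with 0.5% DMSO final, at 37°C, 5% CO₂, shaking at 200 rpm. Aliquots sampled over 96 h, diluted and plated on YPD; CFU counted after 48 h at 30°C.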

[9] = Selectivity index, ratio of LD50 for human A549 cells to MIC80 for Cryptococcus neoformans H99; type: toxicity; conditions: read-out: Selectivity Index
Summary of the method: (§5)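 SI = LD₅₀/MIC₈₀. Cytotoxicity: A549 or HepG2 cells (DMEM, 10% FBS, passage 7, 10⁵ cells/well) adhered 14 h, then exposed to 0.03–128 μg/mL for 24 or 48 h at 37°C, 5% CO₂; MTT 4 h, formazan dissolved in DMSO, read at 570 nm. MIC₈₀ against C. neoformans from broth microdilution in HEPES-buffered YNB, pH 7.0.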

Candida albicans [10] = experiment: Antifungal activity against Candida albicans assessed as FICI in presence of caspofungin; type: functional; summary of the method: as §1
[Candida] auris [11] = Antifungal activity against Candida auris assessed as FICI in presence of fluconazole; type: functional, Candidozyma auris; summary of the method: as §1
Pichia kudriavzevii [12] = experiment: Antifungal activity against Candida krusei measured after 24 to 72 hrs; type: functional
Summary of the method: (§6)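 MIC by modified CLSI broth microdilution. Candida strains grown in YNB without ammonium sulfate or amino acids with 1% asparagine, pH 7.0, 2% glucose. Inoculum per CLSI M27A3. Compound serially diluted 32 to 0.03 μg/mL. Incubation 37°C, 5% CO₂, 24–72 h, then OD450. MIC80 taken as the lowest concentration giving 80% growth inhibition versus untreated control.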

Aspergillus fumigatus [13] = experiment: Antifungal activity against Aspergillus fumigatus assessed as FICI in presence of voriconazole; type: functional; summary of the method: as §1
Pichia kudriavzevii [14] = experiment: Antifungal activity against Candida krusei 6258 assessed as FICI in presence of fluconazole; type: functional; summary of the method: as §1
Pichia kudriavzevii [15] = experiment: Antifungal activity against fluconazole-resistant Candida krusei assessed as FICI in presence of caspofungin; type: functional; summary of the method: as §2
[16] = Selectivity index, ratio of LD50 for human HepG2 cells to MIC80 for Cryptococcus neoformans H99; type: toxicity; conditions: read-out: Selectivity Index; summary of the method: as §5
[Candida] auris [17] = Antifungal activity against Candida auris assessed as FICI in presence of voriconazole; type: functional, Candidozyma auris; summary of the method: as §1
Pichia kudriavzevii [18] = experiment: Antifungal activity against multi-drug resistant Candida krusei measured after 24 to 72 hrs; type: functional; summary of the method: as §6
Candida parapsilosis [19] = experiment: Antifungal activity against Candida parapsilosis measured after 24 to 72 hrs; type: functional; conditions: Lodderomyces parapsilosis; summary of the method: as §3
Cryptococcus neoformans [20] = experiment: Antifungal activity against Cryptococcus neoformans H99 measured after 24 to 72 hrs; type: functional; conditions: var grubii H99; summary of the method: as §3
Aspergillus fumigatus [21] = experiment: Antifungal activity against Aspergillus fumigatus assessed as FICI in presence of itraconazole; type: functional; summary of the method: as §1
Pichia kudriavzevii [22] = experiment: Antifungal activity against fluconazole-resistant Candida krusei assessed as FICI in presence of fluconazole; type: functional; summary of the method: as §2
Cryptococcus neoformans [23] = experiment: Antifungal activity against Cryptococcus neoformans H99 assessed as FICI in presence of voriconazole; type: functional, var grubii H99; summary of the method: as §1
Aspergillus fumigatus [24] = experiment: Antifungal activity against Aspergillus fumigatus assessed as FICI in presence of fluconazole; type: functional; summary of the method: as §1
Candida albicans [25] = experiment: Antifungal activity against Candida albicans assessed as FICI in presence of itraconazole; type: functional; summary of the method: as §1
[Candida] auris [26] = Antifungal activity against Candida auris measured after 24 to 72 hrs; type: functional; conditions: Candidozyma auris; summary of the method: as §3
Candida parapsilosis [27] = experiment: Antifungal activity against Candida parapsilosis assessed as FICI in presence of itraconazole; type: functional; summary of the method: as §1
Candida parapsilosis [28] = experiment: Antifungal activity against Candida parapsilosis assessed as FICI in presence of fluconazole; type: functional; summary of the method: as §1
A549 = experiment: Cytotoxicity against human A549 cells after 24 to 48 hrs by MTT assay; type: functional; conditions: read-out: LD50 (the source's name)
Summary of the method: (§7)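 A549 and HepG2 kept in DMEM with 10% FBS and 1% pen-strep. At passage 7, seeded at 10⁵ cells/well and allowed to adhere 14 h. Compound added at 0.03–128 μg/mL, untreated wells as controls. Incubation 37°C, 5% CO₂ for 24 or 48 h. MTT (5 mg/mL in PBS) added for 4 h, formazan dissolved in DMSO, OD570.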

Pichia kudriavzevii [29] = experiment: Antifungal activity against fluconazole-resistant Candida krusei assessed as FICI in presence of itraconazole; type: functional; summary of the method: as §2
Pichia kudriavzevii [30] = experiment: Antifungal activity against Candida krusei 6258 assessed as FICI in presence of voriconazole; type: functional; summary of the method: as §1
HepG2 = experiment: Cytotoxicity against human HepG2 cells after 24 to 48 hrs by MTT assay; type: functional; conditions: read-out: LD50 (the source's name); summary of the method: as §7
Cryptococcus neoformans [31] = experiment: Antifungal activity against Cryptococcus neoformans H99 assessed as FICI in presence of itraconazole; type: functional, var grubii H99; summary of the method: as §1
Cryptococcus neoformans [32] = experiment: Antifungal activity against Cryptococcus neoformans H99 assessed as FICI in presence of amphotericin B; type: functional, var grubii H99; summary of the method: as §1
Pichia kudriavzevii [33] = experiment: Antifungal activity against Candida krusei 6258 assessed as FICI in presence of itraconazole; type: functional; summary of the method: as §1
Cryptococcus neoformans [34] = experiment: Antifungal activity against Cryptococcus neoformans H99 assessed as FICI in presence of fluconazole; type: functional, var grubii H99; summary of the method: as §1
Candida parapsilosis [35] = experiment: Antifungal activity against Candida parapsilosis assessed as FICI in presence of caspofungin; type: functional; summary of the method: as §1
Candida albicans [36] = experiment: Antifungal activity against Candida albicans assessed as FICI in presence of voriconazole; type: functional; summary of the method: as §1
Candida albicans [37] = experiment: Antifungal activity against Candida albicans measured after 24 to 72 hrs; type: functional; summary of the method: as §3
Cryptococcus neoformans [38] = experiment: Fungicidal activity against Cryptococcus neoformans H99 measured after 72 hrs by time-kill assay; type: functional, var grubii H99; summary of the method: as §4
Cryptococcus neoformans [39] = experiment: Antifungal activity against Cryptococcus neoformans H99 infected in CBA/J mouse assessed as increase in survival at 1.2 mg/kg, ip; type: functional, organism-based; conditions: var grubii H99
Cryptococcus neoformans [40] = experiment: Inhibition of glucosylceramide synthesis in Cryptococcus neoformans H99 in presence of [3H]palmitate; type: functional, organism-based; conditions: var grubii H99
J774 = experiment: Inhibition of glucosylceramide synthesis in mouse J774 cells in presence of [3H]palmitate; type: cell-based

Compound: O=C(N/N=C/c1cc(Br)ccc1O)c1ccc(Br)cc1Br
- fractional inhibitory concentration index (FICI) (Candida albicans [1]): 2
- fractional inhibitory concentration index (FICI) ([Candida] auris [2]): 1.016
- fractional inhibitory concentration index (FICI) (Pichia kudriavzevii [3]): 1.063
- fractional inhibitory concentration index (FICI) (Pichia kudriavzevii [4]): 1.002
- MIC80 (Aspergillus fumigatus [5]): > 16 µg/mL
- fractional inhibitory concentration index (FICI) (Candida parapsilosis [6]): 0.135
- fractional inhibitory concentration index (FICI) ([Candida] auris [7]): 2
- Activity (Cryptococcus neoformans [8]): Dose-dependent effect
- selectivity ratio [9]: 1070
- fractional inhibitory concentration index (FICI) (Candida albicans [10]): 0.502
- fractional inhibitory concentration index (FICI) ([Candida] auris [11]): 2
- MIC80 (Pichia kudriavzevii [12]): 8 µg/mL (≈ 16.8 µM)
- fractional inhibitory concentration index (FICI) (Aspergillus fumigatus [13]): 0.515
- fractional inhibitory concentration index (FICI) (Pichia kudriavzevii [14]): 1.002
- fractional inhibitory concentration index (FICI) (Pichia kudriavzevii [15]): 2
- selectivity ratio [16]: 1070
- fractional inhibitory concentration index (FICI) ([Candida] auris [17]): 1.125
- MIC80 (Pichia kudriavzevii [18]): > 16 µg/mL
- MIC80 (Candida parapsilosis [19]): 8 µg/mL (≈ 16.8 µM)
- MIC80 (Cryptococcus neoformans [20]): 0.06 µg/mL (≈ 0.126 µM)
- fractional inhibitory concentration index (FICI) (Aspergillus fumigatus [21]): 0.484
- fractional inhibitory concentration index (FICI) (Pichia kudriavzevii [22]): 2
- fractional inhibitory concentration index (FICI) (Cryptococcus neoformans [23]): 0.072
- fractional inhibitory concentration index (FICI) (Aspergillus fumigatus [24]): 2
- fractional inhibitory concentration index (FICI) (Candida albicans [25]): 0.128
- MIC80 ([Candida] auris [26]): > 16 µg/mL
- fractional inhibitory concentration index (FICI) (Candida parapsilosis [27]): 2.098
- fractional inhibitory concentration index (FICI) (Candida parapsilosis [28]): 1.015
- CC50 (A549): 64 µg/mL (≈ 134 µM)
- fractional inhibitory concentration index (FICI) (Pichia kudriavzevii [29]): 0.375
- fractional inhibitory concentration index (FICI) (Pichia kudriavzevii [30]): 1.06
- CC50 (HepG2): 64 µg/mL (≈ 134 µM)
- fractional inhibitory concentration index (FICI) (Cryptococcus neoformans [31]): 0.072
- fractional inhibitory concentration index (FICI) (Cryptococcus neoformans [32]): 0.086
- fractional inhibitory concentration index (FICI) (Pichia kudriavzevii [33]): 2.015
- fractional inhibitory concentration index (FICI) (Cryptococcus neoformans [34]): 0.065
- fractional inhibitory concentration index (FICI) (Candida parapsilosis [35]): 1.5
- fractional inhibitory concentration index (FICI) (Candida albicans [36]): 0.256
- MIC80 (Candida albicans [37]): > 16 µg/mL
- MFC100 (Cryptococcus neoformans [38]): 0.06 µg/mL (≈ 0.126 µM)

Compound: Cc1ccccc1C(=O)N/N=C/c1cc(Br)ccc1O
- Activity (Cryptococcus neoformans [39]): Active
- inhibition (Cryptococcus neoformans [40]): Dose-dependent effect
- inhibition (INH) (J774): Dose-dependent effect
